Our source for the Activity and Time values is ChEMBL document CHEMBL1157848, “Derivatives of benzimidazole pharmacophore: synthesis, anticonvulsant, antidiabetic and DNA cleavage studies” (2010).

Format in all cases: functional
For test [1], the system named is Rattus norvegicus. Kind of test: Antidiabetic activity in Wistar albino rat assessed as reduction of blood glucose level administered qd for 9 days measured after 30 mins last post dose by oral glucose tolerance test (RVb = 183.2 +/- 3.68 mg/dl).
The subject of test [2] is Rattus norvegicus. Put plainly: Antidiabetic activity in Wistar albino rat assessed as reduction of blood glucose level administered qd for 9 days measured after 90 mins last post dose by oral glucose tolerance test (RVb = 135.7 +/- 2.9 mg/dl).
The test system of test [3] is Rattus norvegicus. Put plainly: Antidiabetic activity in Wistar albino rat assessed as reduction of blood glucose level administered qd for 9 days by glucose oxidation method (RVb = […] +/- […] mg/dl).
The subject of test [4] is Rattus norvegicus. Kind of test: Anticonvulsant activity in Wistar albino rat assessed as time spent on tonic flexion phase at 70 mg/kg by MES test (RVb = 3.12 +/- 0.31 sec). The method in brief:
(§1)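 Maximal electroshock (MES) convulsion model in rats. Duration in seconds of the flexion, extensor, clonus and stupor phases was recorded, along with recovery or death. The vehicle control was 1% w/w gum acacia and phenytoin was the reference. Data are mean ± SEM, with P < 0.05 taken as significant.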

Test [5] has as its system Rattus norvegicus. Put plainly: Anticonvulsant activity in Wistar albino rat assessed as time spent on stupor phase at 70 mg/kg by MES test (RVb = 218.33 +/- 5.80 sec). The method in brief: as §1
The test system of test [6] is Rattus norvegicus. Put plainly: Anticonvulsant activity in Wistar albino rat assessed as time spent on clonic convulsions phase at 70 mg/kg by MES test (RVb = 16.80 +/- 2.50 sec). The method in brief:
as §1

Test [7] relates to Rattus norvegicus. Put plainly: Anticonvulsant activity in Wistar albino rat assessed as time spent on tonic extensor phase at 70 mg/kg by MES test (RVb = 11 +/- 0.57 sec). The method in brief:
as §1

Test [8] deals with Rattus norvegicus. Kind of test: Antidiabetic activity in Wistar albino rat assessed as reduction of fasting blood glucose level administered qd for 9 days by oral glucose tolerance test (RVb = 83.33 +/- 1.54 mg/dl).
The subject of test [9] is Rattus norvegicus. Put plainly: Anticonvulsant activity in Wistar albino rat assessed as time spent on tonic extensor phase at 82 mg/kg by MES test. The method in brief:
as §1

The subject of test [10] is Rattus norvegicus. Kind of test: Anticonvulsant activity in Wistar albino rat assessed as time spent on tonic flexion phase at 82 mg/kg by MES test (RVb = 3.12 +/- 0.31 sec). The method in brief: as §1
Test [11] has as its system Rattus norvegicus. Put plainly: Anticonvulsant activity in Wistar albino rat assessed as time spent on stupor phase at 82 mg/kg by MES test (RVb = 218.33 +/- 5.80 sec). The method in brief: as §1
For test [12], the system named is Rattus norvegicus. Put plainly: Anticonvulsant activity in Wistar albino rat assessed as time spent on clonic convulsions phase at 82 mg/kg by MES test (RVb = 16.80 +/- 2.50 sec). The method in brief: as §1
Test [13] relates to Rattus norvegicus. Kind of test: Anticonvulsant activity in Wistar albino rat assessed as time spent on tonic extensor phase at 80 mg/kg by MES test (RVb = 11 +/- 0.57 sec). The method in brief: as §1
For test [14], the system named is Rattus norvegicus. Kind of test: Anticonvulsant activity in Wistar albino rat assessed as time spent on tonic flexion phase at 80 mg/kg by MES test (RVb = 3.12 +/- 0.31 sec). The method in brief:
as §1

The subject of test [15] is Rattus norvegicus. Put plainly: Anticonvulsant activity in Wistar albino rat assessed as time spent on stupor phase at 80 mg/kg by MES test (RVb = 218.33 +/- 5.80 sec). The method in brief:
as §1

For test [16], the system named is Rattus norvegicus. Kind of test: Anticonvulsant activity in Wistar albino rat assessed as time spent on clonic convulsions phase at 80 mg/kg by MES test (RVb = 16.80 +/- 2.50 sec). The method in brief: as §1
The test system of test [17] is Rattus norvegicus. Put plainly: Anticonvulsant activity in Wistar albino rat assessed as time spent on stupor phase at 60 mg/kg by MES test (RVb = 218.33 +/- 5.80 sec). The method in brief: as §1
Test [18] deals with Rattus norvegicus. Kind of test: Anticonvulsant activity in Wistar albino rat assessed as time spent on tonic extensor phase at 60 mg/kg by MES test (RVb = 11 +/- 0.57 sec). The method in brief:
as §1

For test [19], the system named is Rattus norvegicus. Kind of test: Anticonvulsant activity in Wistar albino rat assessed as time spent on tonic flexion phase at 60 mg/kg by MES test (RVb = 3.12 +/- 0.31 sec). The method in brief: as §1
Test [20] deals with Rattus norvegicus. Put plainly: Anticonvulsant activity in Wistar albino rat assessed as time spent on clonic convulsions phase at 60 mg/kg by MES test (RVb = 16.80 +/- 2.50 sec). The method in brief:
as §1

Test [21] has as its system Rattus norvegicus. Put plainly: Anticonvulsant activity in Wistar albino rat assessed as time spent on tonic flexion phase at 75 mg/kg by MES test (RVb = 3.12 +/- 0.31 sec). The method in brief:
as §1

The subject of test [22] is Rattus norvegicus. Put plainly: Anticonvulsant activity in Wistar albino rat assessed as time spent on stupor phase at 75 mg/kg by MES test (RVb = 218.33 +/- 5.80 sec). The method in brief:
as §1

In test [23] the test system is Rattus norvegicus. Put plainly: Anticonvulsant activity in Wistar albino rat assessed as time spent on clonic convulsions phase at 75 mg/kg by MES test (RVb = 16.80 +/-2.50 sec). The method in brief: as §1
The subject of test [24] is Rattus norvegicus. Kind of test: Anticonvulsant activity in Wistar albino rat assessed as time spent on tonic extensor phase at 75 mg/kg by MES test (RVb = 11 +/- 0.57 sec). The method in brief: as §1

`COc1ccc(Cl)cc1C(=O)NCCc1ccc(S(=O)(=O)NC(=O)NC2CCCCC2)cc1` [GLYBURIDE]: the figures for the Activity in the test with Rattus norvegicus [1], in the test on Rattus norvegicus [2] and in the test with Rattus norvegicus [3] were 176.8 mg/dL, 105.7 mg/dL and 139.2 mg/dL, respectively.

As to `Cc1ccc(C2SCC(=O)N2NC(=O)CSc2nc3ccccc3[nH]2)cc1` (stereo not given), the Time is 3.12 s with Rattus norvegicus [4], 207.3 s in the test on Rattus norvegicus [5], 14.62 s in the test with Rattus norvegicus [6] and 11 s with Rattus norvegicus [7].

For `O=[N+]([O-])c1ccc(-c2nnc(CSc3nc4ccccc4[nH]3)o2)cc1`, the Activity is 78.33 mg/dL with Rattus norvegicus [8], 154.5 mg/dL in the test on Rattus norvegicus [1], 110 mg/dL in the test with Rattus norvegicus [2] and 158.7 mg/dL with Rattus norvegicus [3].

Regarding `COc1cccc(C2SCC(=O)N2NC(=O)CSc2nc3ccccc3[nH]2)c1O` (stereo not given), the Time in the test with Rattus norvegicus [9] was found to be 4.21 s; in the test on Rattus norvegicus [10], 3.3 s; in the test with Rattus norvegicus [11], 213.8 s; in the test with Rattus norvegicus [12] it was 16.2 s.

For the molecule `O=C(CSc1nc2ccccc2[nH]1)NN1C(=O)CSC1c1ccccc1` (stereo not given), the Time with Rattus norvegicus [13] is given as 9.2 s; in the test with Rattus norvegicus [14], 3.2 s; with Rattus norvegicus [15], 192.5 s; with Rattus norvegicus [16], 1.2 s.

As for `c1cncc(-c2nnc(CSc3nc4ccccc4[nH]3)o2)c1`, the Activity with Rattus norvegicus [8] was determined as 81.34 mg/dL; with Rattus norvegicus [1] it was 181.8 mg/dL; in the test with Rattus norvegicus [2], 122.8 mg/dL; in the test with Rattus norvegicus [3], 343.3 mg/dL.

For the molecule `Nc1ccc(-c2nnc(CSc3nc4ccccc4[nH]3)o2)cc1`, the Activity in the test with Rattus norvegicus [8] came out at 80.85 mg/dL; in the test on Rattus norvegicus [1] it was 155.5 mg/dL; in the test on Rattus norvegicus [2], 106.5 mg/dL; in the test with Rattus norvegicus [3] it was 335.5 mg/dL.

For `O=C(CSc1nc2ccccc2[nH]1)NN1C(=O)CSC1c1c(O)ccc2ccccc12` (stereo not given), the Time stood at 172.5 s in the test with Rattus norvegicus [17], 3.98 s in the test on Rattus norvegicus [18], 3.08 s in the test on Rattus norvegicus [19] and 1.8 s with Rattus norvegicus [20].

As for `COc1ccc(C2SCC(=O)N2NC(=O)CSc2nc3ccccc3[nH]2)cc1` (stereo not given), the Time came out at 3.02 s in the test with Rattus norvegicus [21], 208 s in the test on Rattus norvegicus [22], 12.62 s in the test with Rattus norvegicus [23] and 9.5 s with Rattus norvegicus [24].

For the molecule `Nc1ccc(C2SCC(=O)N2NC(=O)CSc2nc3ccccc3[nH]2)cc1` (stereo not given), the Time in the test with Rattus norvegicus [17] stood at 210.5 s; with Rattus norvegicus [18] it was 5.66 s; in the test on Rattus norvegicus [19], 3.15 s; in the test with Rattus norvegicus [20], 15.4 s.

Consider `O=C1NC(=O)C(=O)C(=O)N1` [ALLOXAN], for which, in the test with Rattus norvegicus [3], the Activity was found to be 339.8 mg/dL.
